We go through twelve compounds from paper PMC6242712 (ChemMedChem, 2018).

For data set [1], the system named is U118MG cells. The data set is described as follows: MTT growth inhibition assay, U118MG. As to conditions: Homo sapiens, U-118-MG, 72 h, read-out: IC50, cytotoxicity U118MG. A general note: Formazan colour is commonly taken as a measure of viable cells.
The subject of data set [2] is A172 cells. Description: MTT growth inhibition assay, A172. Particulars: Homo sapiens, A 172, 72 h, read-out: IC50, cytotoxicity A172.
Data set [3] concerns U87MG cells. The data set is described as follows: MTT growth inhibition assay, U87MG. As to conditions: for IC50: read-out: IC50, cytotoxicity U87MG; for Effect on cell growth: in words.
Data set [4] has as its system NU04 cells. The data set is described as follows: MTT growth inhibition assay, NU04. Particulars: Homo sapiens, 72 h, read-out: IC50, cytotoxicity NU04.
The target of data set [5] is T1, PDI (Homo sapiens, UniProt P07237). The data set is described as follows: PDI-catalyzed insulin reduction. In kind it is biochemical.
The subject of data set [6] is U87MG cells. Description: Bru-seq nascent RNA sequencing. The format is cell-based, human. As to conditions: 1 μM, 4 hours. A digest of the protocol:
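U87MG cells plated on day 1, given fresh medium on day 5, then exposed to test compound (1 μM) or DMSO for 4 h. Bromouridine (2 mM final) labelled nascent RNA during the last 30 min. Total RNA was isolated in TRIzol, and BrU-RNA was isolated, sequenced and mapped. Genes >300 bp with mean RPKM >0.5 (7,770 genes) were ranked by fold change vs DMSO.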

The test system of data set [7] is U87MG cells. The data set is described as follows: ROS detection assay. In kind it is cell-based, human. Particulars: 5 μM, 24 hours; comparable to 100 μM hydrogen peroxide. Put shortly: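 Trypsinized U87MG cells were loaded in suspension with 20 μM H2DCFDA for 30 min at 37 °C, washed, plated at 20,000 cells/well, rested 30 min, then treated. Fluorescence (493/523 nm) was read at 4, 6 and 24 h. Hydrogen peroxide (500, 100, 20 μM) served as reference. Means ± standard deviation of three independent experiments.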

The test system of data set [8] is glioblastoma cells. The data set is described as follows: MTT growth inhibition of 35G8 combined with Z-VAD-FMK, necrostatin-1 or NAC. The format is cell-based, human.
For data set [9], the target named is T1, PDI. The data set is described as follows: DARTS assay in U87MG cell lysates, PDI. The format is binding. Particulars: 100 μM compound, U87MG lysate. A digest of the protocol: (§1)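 U87MG cells at 80–85% confluence were lysed on ice for 10 min (150 mM NaCl, 1% NP-40, 0.5% deoxycholate, 50 mM Tris pH 8.0) and cleared at 18,000 × g. Lysate (5 mg/ml) was incubated with 100 μM test compound or DMSO for 30 min at RT. Pronase (0, 0.005, 0.01, 0.02 μg/μL) was added for 30 min at RT and stopped with protease inhibitors on ice. 20 μg protein was Western blotted; three independent experiments.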

Data set [10] addresses T2, glutathione-transferase Omega 1 (GSTO1) (Homo sapiens, UniProt P78417).
T2 sequence (P78417 1-241): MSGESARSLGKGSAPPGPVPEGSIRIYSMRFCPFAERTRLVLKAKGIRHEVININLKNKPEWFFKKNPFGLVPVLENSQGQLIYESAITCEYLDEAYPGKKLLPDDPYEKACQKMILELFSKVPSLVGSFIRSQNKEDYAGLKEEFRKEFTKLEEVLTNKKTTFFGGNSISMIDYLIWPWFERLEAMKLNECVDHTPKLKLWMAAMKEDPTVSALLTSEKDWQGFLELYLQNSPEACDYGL
The data set is described as follows: Cellular thermal shift assay. The format is cell-based. Particulars: U87MG cells, 2 hours. Put shortly: (§2)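 U87MG cells (2 × 10^6 per 100 mm dish) were attached overnight, then treated with test compound (0.5, 1.0 or 2.0 μM) or DMSO for 2 h at 37 °C, 5% CO2. Cells were trypsinized, washed in DPBS and aliquoted. Aliquots were heated at set temperatures for 3 min, held 3 min at room temperature and freeze-thawed twice. Cleared supernatants were run on 10% SDS-PAGE and Western blotted.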

Data set [11] deals with T3, GSTO1 (Homo sapiens, UniProt P78417).
T3 sequence (P78417 1-241): T2 sequence (P78417 1-241)
The data set is described as follows: DARTS assay in U87MG cell lysates, GSTO1. In kind it is binding. As to conditions: 100 μM compound, U87MG lysate. A digest of the protocol:
as §1

Data set [12] deals with U87MG cells. The data set is described as follows: MTT cell viability with or without deferoxamine. Particulars: Homo sapiens, U-87 MG, 12 h, read-out: IC50, cell viability, used alone. In kind it is cell-based.
Data set [13] has as its system U87MG cells. The data set is described as follows: Western blot of protein expression. Particulars: 24-hour treatment. In kind it is cell-based, human. A digest of the protocol: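 U87MG cells were treated with test compound (1 or 2 μM) or vehicle for 24 h. 50 μg protein on 10% gels (12% for LC3B, DDIT3), transferred to PVDF. GAPDH loading control; triplicate experiments.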
(In general: A western blot detects proteins with antibodies after separation by electrophoresis.)

The target in data set [14] is T1, PDI. Description: Cellular thermal shift assay. The format is cell-based. As to conditions: U87MG cells, 2 hours. Put shortly:
as §2

In data set [15] the target is T4, GRP78 (Homo sapiens, UniProt P11021). The data set is described as follows: Cellular thermal shift assay. The format is cell-based. Particulars: U87MG cells, 2 hours. A digest of the protocol: as §2
The target of data set [16] is T4, GRP78. The data set is described as follows: DARTS assay in U87MG cell lysates, GRP78. The format is binding. Particulars: 100 μM compound, U87MG lysate. Put shortly: as §1
Data set [17] concerns PDI. As to conditions: reversible PDI modulator; cited from earlier work.
In data set [18] the test system is U87MG cells.
Data set [19] relates to A172 cells.
Data set [20] has as its system U118MG cells.
In data set [21] the test system is NU04 cells.

Like-named read-outs stand apart in the source and are kept apart here.

T4 sequence (P11021 19-654): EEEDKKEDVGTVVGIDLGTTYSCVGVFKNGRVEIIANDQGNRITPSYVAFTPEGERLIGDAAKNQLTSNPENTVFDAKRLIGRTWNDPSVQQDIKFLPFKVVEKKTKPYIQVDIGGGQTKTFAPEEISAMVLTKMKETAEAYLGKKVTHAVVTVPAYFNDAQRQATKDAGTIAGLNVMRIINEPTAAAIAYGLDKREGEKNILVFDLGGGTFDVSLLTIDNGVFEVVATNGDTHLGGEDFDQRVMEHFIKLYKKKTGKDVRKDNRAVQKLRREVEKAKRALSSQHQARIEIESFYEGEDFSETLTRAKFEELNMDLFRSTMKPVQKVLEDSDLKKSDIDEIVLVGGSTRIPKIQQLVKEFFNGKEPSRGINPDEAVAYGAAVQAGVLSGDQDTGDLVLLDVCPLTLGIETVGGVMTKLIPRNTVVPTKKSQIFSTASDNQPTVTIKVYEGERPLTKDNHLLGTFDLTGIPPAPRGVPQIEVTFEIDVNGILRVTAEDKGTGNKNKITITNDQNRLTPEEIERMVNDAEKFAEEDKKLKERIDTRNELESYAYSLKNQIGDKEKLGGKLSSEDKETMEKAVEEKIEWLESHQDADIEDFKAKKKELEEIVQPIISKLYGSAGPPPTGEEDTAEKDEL
T1 sequence (P07237 18-508): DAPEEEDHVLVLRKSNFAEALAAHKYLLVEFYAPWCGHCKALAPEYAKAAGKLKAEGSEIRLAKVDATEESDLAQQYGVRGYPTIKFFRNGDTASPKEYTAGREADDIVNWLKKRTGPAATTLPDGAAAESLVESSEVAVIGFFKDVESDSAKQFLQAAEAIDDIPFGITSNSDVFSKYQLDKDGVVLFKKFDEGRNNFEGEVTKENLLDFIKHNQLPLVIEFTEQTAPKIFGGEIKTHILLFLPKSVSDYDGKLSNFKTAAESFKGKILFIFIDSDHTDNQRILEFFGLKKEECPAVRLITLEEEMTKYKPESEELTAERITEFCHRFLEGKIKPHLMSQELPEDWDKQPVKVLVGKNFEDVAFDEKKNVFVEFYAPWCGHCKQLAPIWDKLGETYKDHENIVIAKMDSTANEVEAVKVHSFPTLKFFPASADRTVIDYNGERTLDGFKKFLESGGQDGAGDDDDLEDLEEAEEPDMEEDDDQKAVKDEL

On to `Cn1nc(-c2ccccc2)nc2c(=O)n(C)c(=O)nc1-2` [Compound 4b, 1,6-Dimethyl-3-phenylpyrimido[5,4-e][1,2,4]triazine-5,7(1H,6H)-dione], for which the IC50 was 4600 ± 500 nM in data set [1]; 1800 ± 400 nM in [2]; 3000 ± 300 nM in [3] (Homo sapiens, U-87 MG, 72 h); 3700 ± 1200 nM in data set [4]; 390 ± 30 nM in data set [5].

Consider `Cn1nc(Cc2ccccc2)nc2c(=O)n(C)c(=O)nc1-2` [Compound 4c, 3-Benzyl-1,6-dimethylpyrimido[5,4-e][1,2,4]triazine-5,7(1H,6H)-dione], for which the IC50 in data set [1] was 24000 ± 7400 nM; in data set [2] it was 8200 ± 2500 nM; in data set [3] (Homo sapiens, U-87 MG, 72 h), 12700 ± 3700 nM; in data set [4] it was > 30000 nM; in data set [5] it was 330 ± 40 nM.

With `COc1ccc(-c2nc3c(=O)n(C)c(=O)nc-3n(C)n2)cc1` [Compound 4d, 3-(4-Methoxyphenyl)-1,6-dimethylpyrimido[5,4-e][1,2,4]triazine-5,7(1H,6H)-dione], the IC50 was determined as 3900 ± 600 nM in data set [1]; 1500 ± 400 nM in data set [2]; 1200 ± 200 nM in data set [3] (Homo sapiens, U-87 MG, 72 h); 860 ± 40 nM in [4]; 360 ± 50 nM in [5].

As to `COc1cccc(-c2nc3c(=O)n(C)c(=O)nc-3n(C)n2)c1` [Compound 4e, 3-(3-Methoxyphenyl)-1,6-dimethylpyrimido[5,4-e][1,2,4]triazine-5,7(1H,6H)-dione], the IC50 was 2400 ± 600 nM in [1]; 1500 ± 100 nM in data set [2]; 1100 ± 200 nM in data set [3] (Homo sapiens, U-87 MG, 72 h); 760 ± 220 nM in [4]; 320 ± 10 nM in [5].

In the case of `Cn1nc(-c2ccc([N+](=O)[O-])cc2)nc2c(=O)n(C)c(=O)nc1-2` [Compound 4f, 1,6-Dimethyl-3-(4-nitrophenyl)pyrimido[5,4-e][1,2,4]triazine-5,7(1H,6H)-dione], the IC50 came out at 6200 ± 1600 nM in data set [1]; 1100 ± 200 nM in data set [2]; 1800 ± 700 nM in [3] (Homo sapiens, U-87 MG, 72 h); 4900 ± 1200 nM in data set [4]; 240 ± 40 nM in data set [5].

In the case of `COc1ccc(-c2nn(C)c3nc(=O)n(C)c(=O)c-3[n+]2[O-])cc1` [Compound 5d, 3-(4-Methoxyphenyl)-1,6-dimethyl-5,7-dioxo-1,5,6,7-tetrahydropyrimido[5,4-e][1,2,4]triazine 4-oxide], the IC50 was 4300 ± 100 nM in [1]; 1700 ± 100 nM in data set [2]; 1900 ± 700 nM in data set [3] (Homo sapiens, U-87 MG, 72 h); 1500 ± 700 nM in data set [4]; 420 ± 70 nM in data set [5].

With `Cc1nc2c(=O)n(C)c(=O)nc-2n(C)n1` [Compound 35G8, 1,3,6-Trimethylpyrimido[5,4-e][1,2,4]triazine-5,7(1H,6H)-dione], in data set [6], the CHAC1 transcription is given as 46 fold increase, the DDIT3 transcription was determined as 4 fold increase, the EGR1 transcription is on record as −5.65 fold change and the HSPA5 transcription was found to be 8 fold increase. For the same compound, in [6], the IRS2 transcription is listed as 12 fold increase, the ITGA3 transcription is −3.89 fold change, the TMEM74 transcription was found to be 28 fold increase and the TRIB3 transcription is 23 fold increase. In data set [6], the TXN expression is 2 fold increase, the TXNIP expression was determined as 7.4 fold decrease, the TXNIP transcription is recorded as −7.40 fold change and the TXNRD1 expression is recorded as 9 fold increase. The ROS induction result in data set [7] is recorded as “maximal ROS induction”. Further, in [8] (NAC added at the same time as 35G8), the “Effect of N-acetyl-cysteine (NAC) on cytotoxicity of 35G8” value is “did not affect”. Besides, in data set [8] (Necrostatin-1 added 1 hour prior to 35G8), the “Protection from 35G8-induced cell death by necrostatin-1 pretreatment” value was “did not protect”. The “Protection from 35G8-induced cell death by Z-VAD-FMK pretreatment” value in data set [8] (Z-VAD-FMK added 1 hour prior to 35G8) is “did not protect”. Moreover, the IC50 in [1] was 3900 ± 100 nM. Moreover, the “Protection of PDI from pronase proteolysis (DARTS)” value in data set [9] was “protected”. Besides, in data set [10], the “Effect on thermal stability of GSTO1 (CETSA)” value is reported as “stabilize”. For the same compound, the “Effect on degradation of GSTO1 (DARTS)” value in data set [11] is given as “no effect”. In addition, the IC50 in data set [2] turned out to be 2000 ± 600 nM. The IC50 in [12] amounted to 2200 ± 700 nM. In addition, in data set [13] (2 μM), the “Cleaved LC3B expression” value was “increased significantly”; the DDIT3 protein expression result is listed as “increased”; the “Expression of ATG3, ATG5, ATG7 and beclin 1” value was “did not change”; the “GRP78 (HSPA5) protein expression” value was “increased”. Besides, in [13] (1 or 2 μM), the HMOX1 protein expression entry was “parallel increases” and the SLC7A11 protein expression entry is given as “parallel increases”. Further, the “Effect on thermal stability of PDI (CETSA)” value in data set [14] was “destabilized”. In addition, in [15], the “Effect on thermal stability of GRP78 (CETSA)” value is “little effect”. For the same compound, the IC50 in data set [3] (Homo sapiens, U-87 MG, 72 h) worked out at 1100 ± 200 nM. For the same compound, the “Effect on degradation of GRP78 (DARTS)” value in data set [16] is given as “no effect”. Moreover, the IC50 in data set [4] was 800 ± 200 nM. In addition, half-maximal inhibition in data set [5] (IC50) was put at 170 ± 10 nM.

For `O=C(C1CC1)N1CCN(Cn2sc3ccccc3c2=O)CC1` [LOC14], in data set [17], the EC50 is 500 nM.

As for `Cn1ncnc2c(=O)n(C)c(=O)nc1-2` [NC72], the IC50 in data set [3] (MTT, 72 hours) is 500 ± 100 nM.

In the case of `Cn1c(=O)[nH]c2nncnc2c1=O` [NC75], the “Effect on cell growth” value in [3] (MTT) was “little effect on cell growth”. Further, the IC50 in data set [3] (MTT, 72 hours) was > 100000 nM.

Consider `Cc1nn(C)c2nc(=O)n(C)c(=O)c-2[n+]1[O-]` [NC79], for which the “Effect on cell growth” value in [3] (MTT) is recorded as “little effect on cell growth”. In addition, in data set [3] (MTT, 72 hours), the IC50 was > 100000 nM.

With PACMA31, the “Protection of PDI from pronase proteolysis (DARTS)” value in data set [9] was “protected”. The “Effect on degradation of GSTO1 (DARTS)” value in data set [11] is on record as “no effect”. Further, the IC50 in data set [18] is 130 ± 70 nM; in data set [19], 120 ± 100 nM; in data set [20], 280 ± 40 nM; in data set [21] it was 400 ± 100 nM. The “Effect on degradation of GRP78 (DARTS)” value in data set [16] is “no effect”.

As usually defined, the IC50 is the concentration that inhibits the measured activity by half. The term EC50 denotes the midpoint of the concentration-response curve.
